# Screens from PubChem.
# In the library only some 1.2% were active in any assay of this set; here they are far more common.
# HKDC1 inhibitor – blocks human hexokinase HKDC1 activity; Q2TB90; hit rate 0.16% among 340,000; inhibition, % at 20 µM; recombinant HKDC1, G6PDH/diaphorase resazurin coupled fluorescence;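 active = inhibition above about 35% when tested at 20 µM, limit read from the data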
#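 Material – in-house recombinant HK5 (HKDC1) enzyme · Quantity – HKDC1 at 5 µg/mL · Buffer or medium – pH 8.0 Tris buffer with 10 mM MgCl2 · Reagent – glucose with 1 mM ATP · Dosing – single 20 µM dose · Times – reaction time 90 min, room temperature, protected from light · Technique – resorufin fluorescence at 613 nm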
# HSV replic up – increases HSV replication in cells. maximum fold increase. AID 1956. hit rate 0.005% among 220,000. HSV replication augmentation in cells, fold increase; in the data active = maximum fold increase above about 1.5; inconclusive = no clear call, values can overlap the other calls; tested in PC3 cells
# Autophagy mod – autophagy modulation, high-content screen | MEF GFP-LC3 puncta imaging; test concentration mostly 10 µM | calls only at 10 µM (by protocol) | hit rate 0.98% among 190,000;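 active = percentage of spot-positive cells more than 3 SD above its plate mean, without a fluorescence outlier flag or 80% toxicity; inconclusive = no clear call, values can overlap the other calls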
# TbHK1 inh – T. brucei hexokinase 1 inhibition; AID 1430; inhibition, % at 10 µM; hit rate 0.11% among 220,000; recombinant TbHK1, G6PDH-coupled NADH A340;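 active = inhibition of 50% or more in the single-dose primary screen; inactive = inhibition below 50%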
# PERK inhibitor – inhibitors of human PERK kinase; Q9NZJ5; CHO PERK-DD fusion, SEAP luminescence translation reporter; inhibition, % at 5.6 µM; hit rate 0.17% among 220,000; AID 1416;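 active = inhibition above the mean inhibition of all tested compounds plus 3 SD, set separately per screening campaign, cut at about 2.9% in these data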;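 note: PERK kinase domain activated by AP20187 dimerizer at 100 nM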
# Target sequence (Q9NZJ5 whole entry, looked up, the tested form may be a part): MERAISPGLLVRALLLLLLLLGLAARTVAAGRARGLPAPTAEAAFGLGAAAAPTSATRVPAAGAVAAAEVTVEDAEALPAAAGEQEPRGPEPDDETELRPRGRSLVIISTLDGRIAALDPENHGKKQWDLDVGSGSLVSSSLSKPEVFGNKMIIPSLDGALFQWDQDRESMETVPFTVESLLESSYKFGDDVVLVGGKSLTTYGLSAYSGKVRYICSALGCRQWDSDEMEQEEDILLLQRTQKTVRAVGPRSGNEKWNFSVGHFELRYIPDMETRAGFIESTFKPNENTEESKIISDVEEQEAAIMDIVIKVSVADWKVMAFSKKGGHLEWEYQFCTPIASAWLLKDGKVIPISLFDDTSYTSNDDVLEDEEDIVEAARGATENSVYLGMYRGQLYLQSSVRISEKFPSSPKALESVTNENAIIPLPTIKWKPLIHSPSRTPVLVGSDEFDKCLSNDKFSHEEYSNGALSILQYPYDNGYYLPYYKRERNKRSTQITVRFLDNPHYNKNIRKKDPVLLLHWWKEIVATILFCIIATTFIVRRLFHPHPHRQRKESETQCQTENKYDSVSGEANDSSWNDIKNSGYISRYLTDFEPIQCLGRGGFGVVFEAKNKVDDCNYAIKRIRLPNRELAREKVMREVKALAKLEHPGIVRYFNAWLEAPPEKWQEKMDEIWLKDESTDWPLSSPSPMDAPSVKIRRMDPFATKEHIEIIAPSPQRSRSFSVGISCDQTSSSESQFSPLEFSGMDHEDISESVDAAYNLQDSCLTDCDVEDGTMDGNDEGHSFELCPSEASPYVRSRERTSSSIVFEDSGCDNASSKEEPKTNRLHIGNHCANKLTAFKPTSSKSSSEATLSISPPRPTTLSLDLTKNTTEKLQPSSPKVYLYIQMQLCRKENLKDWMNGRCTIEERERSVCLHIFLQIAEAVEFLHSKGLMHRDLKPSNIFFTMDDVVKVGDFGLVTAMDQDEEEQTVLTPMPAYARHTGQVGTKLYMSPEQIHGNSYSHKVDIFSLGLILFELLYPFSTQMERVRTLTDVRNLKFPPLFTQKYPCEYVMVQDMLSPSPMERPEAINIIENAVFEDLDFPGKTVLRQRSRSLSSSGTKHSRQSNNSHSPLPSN
# Dynein transport – dynein cargo transport inhibition; 3617.4 mouse cells, GR-EGFP nuclear translocation imaging; test concentration mostly 20 µM; stimulated with dexamethasone, 1 µM; hits give low values; z-score, hits read low; AID 1381; hit rate 0.47% among 220,000;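 active = plate z-score of nuclear minus cytoplasmic receptor signal below a set negative limit, without overly bright fluorescence or cell loss, cut at about -3.5 in these data, passing the limit was not always enough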;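 note: z-score of nuclear minus cytoplasmic ring GR-EGFP intensity difference per well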
#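 medium = tetracycline-free induction medium containing charcoal-stripped FBS | also added = 1.0 µM final dexamethasone stimulus | schedule = 48 h induction, 1 h compound, 30 min dex at 37 °C | technique = fixed, Hoechst-stained cells imaged at 10x for EGFP | measure = GR-EGFP nuclear translocation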
# Dynein confirm – dynein cargo transport inhibition, confirmation | shares compounds with Dynein transport | 3617.4 GR-EGFP nuclear translocation imaging, dexamethasone-induced | calls only at 20 µM | hit rate 69% among 1,000;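 active = inhibition of receptor movement into the nucleus at or above a set limit in both runs, with normal cell brightness and cell count; inconclusive = limit reached in only one run, brightness and count normal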;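 note: dexamethasone at 1 µM final in well for 30 min; nuclear minus cytoplasmic GR-EGFP mean intensity difference in channel 2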
# Hits are given with their value; n = inactive; u = inconclusive; x = not tested or not shown; + = active, no number.
SMILES,HKDC1 inhibitor,HSV replic up,Autophagy mod,TbHK1 inh,PERK inhibitor,Dynein transport,Dynein confirm
CCCC(=O)N(C1CC(C)C(C#N)(C#N)C1(C#N)C#N)N(C)C (configuration not stated),n,n,x,n,n,-5.34,n
N#CCOc1nc(N2CCCCC2)nc(N2CCCCC2)n1,n,n,n,n,n,n,x
Nc1ccccc1SSc1ccccc1N,n,n,x,n,n,n,x
Nc1nc2ccc(S(=O)(=O)N3CCCCC3)cc2s1,n,n,n,n,n,-4.14,n
Cc1ccc(C2=NOC(=O)/C2=C\c2ccc(C)o2)cc1,n,n,x,n,n,-5.65,+
CC1(C)Cc2c(sc3c4nnnn4c4nnnn4c23)CO1,x,n,n,n,n,-4.73,n
COc1ccc(N=C2S/C(=C\c3ccc(OCC(=O)O)cc3)C(=O)N2CCc2c[nH]c3ccccc23)cc1,n,n,n,n,n,n,x
CCOc1ccc(C(=O)C(CCC(CN(C)C)C(=O)c2ccc(OCC)cc2)CN(C)C)cc1 (configuration not stated),n,n,n,n,n,-4.09,n
Clc1ncnc2scc(C3COc4ccccc4O3)c12 (configuration not stated),n,n,n,n,n,-4.2,+
CC(C)N=c1scc(-c2cccs2)n1/N=C/c1ccc(O)c(O)c1O,n,n,n,n,n,-4.16,+
CN1CCN(C2=C(NS(=O)(=O)c3ccccc3)C(=O)c3ccccc3C2=O)CC1,n,x,x,x,x,x,x
Cc1ccc(-n2nnnc2Sc2ccc(S(=O)(=O)NCCN(C)C)cc2[N+](=O)[O-])cc1,n,n,n,n,n,-4,+
Cc1cc(C)c(S(=O)(=O)ON2C(=O)c3ccccc3C2=O)cc1C,n,n,n,n,n,-6.08,+
Cc1ccc(N/C(CSC(N)=O)=N/S(=O)(=O)c2ccccc2)cc1,n,n,n,n,n,n,x
Cc1cccc(OCC(=O)NCCCNC(=O)c2ccco2)c1,n,x,x,x,x,x,x
Oc1ccc(/C=N/Nc2ccnc3cc(Cl)ccc23)cc1O,n,n,x,n,n,n,x
COc1ccc(N2CCN(C(=O)COC(=O)c3ccc(-n4nc(C)cc4C)cc3)CC2)cc1,n,x,x,x,x,x,x
COc1ccccc1N1CCN(C(=O)Nc2cccc(Cl)c2)CC1,n,n,n,n,n,n,x
COc1cccc2c1OCC(C(=O)O)C2 (configuration not stated),n,n,n,n,n,n,x
COC(=O)c1ccccc1NC(=O)c1cnn2c(C(F)F)cc(C3CC3)nc12,n,n,n,n,n,n,x
CCn1c(=O)c([N+](=O)[O-])c(Cl)c2ccccc21,n,n,n,n,n,-6.1,+
O=C(Nc1ccc(Nc2ccccc2)cc1)C(Cl)(Cl)Cl,n,n,n,n,n,n,x
O=C(c1ccccc1)c1c[nH]c(C(=O)C(Cl)(Cl)Cl)c1,n,n,n,n,n,n,x
Cc1cccc(OCCCC(=O)N2CCCCCC2)c1C,n,x,x,x,x,x,x
CCOn1c(=O)c(-c2ccc(OC)cc2)[n+]([O-])c2ccccc21,n,n,n,n,n,n,x
SMILES,HKDC1 inhibitor,HSV replic up,Autophagy mod,TbHK1 inh,PERK inhibitor,Dynein transport,Dynein confirm
CN(Cc1ccccc1)C(=O)c1ccccc1N(C)S(=O)(=O)c1ccccc1,n,x,x,x,x,x,x
COc1cc(/C=C2\SC(c3ccc(C)cc3)=NC2=O)cc(OC)c1OC,n,n,n,n,n,n,x
CCOc1cc(/C=C\[N+](=O)[O-])ccc1OCC(=O)Nc1ccccc1C,n,n,n,n,n,-3.55,+
COc1ccc(NC(=O)Nc2nnc(-c3ccncc3)s2)cc1,n,n,n,n,n,n,x
CCOC(=O)/C=C/C(=O)Nc1cccc([N+](=O)[O-])c1,n,n,n,n,n,n,x
COc1ccc(-c2nnn(CC#N)n2)cc1OC,n,n,n,n,n,n,x
COc1ccc(S(=O)(=O)N2CCOCC2)cc1NC(=O)c1cccs1,n,x,x,x,x,x,x
CCOC(=O)c1c2ccc(OCC(=O)N/N=C/c3ccc(Cl)cc3)cc2n2ccccc12,x,x,+,n,n,n,n
O=C(Sc1ccccc1)c1cccc(Cn2cc(C(F)(F)F)ccc2=O)c1,n,n,x,n,n,-3.9,+
N=c1c(S(=O)(=O)c2ccccc2)cc2c(=O)n3ccccc3nc2n1Cc1ccco1,n,n,n,n,n,n,x
CCCCc1cc(=O)oc2cc(OCC(=O)NCCN3CCOCC3)ccc12,n,x,x,x,x,x,x
O=C(O)CCCN1C(=O)/C(=C\c2ccco2)SC1=S,n,n,n,n,n,n,x
Cc1nc2c(ccc3nc(NC(=O)Cc4ccccc4)sc32)s1,n,x,n,n,n,n,x
COc1ccc(OC)c(C(=O)COC(=O)COc2ccccc2F)c1,n,x,x,x,x,x,x
Cc1c(C)c2ccc(OCC(=O)NCCN3CCOCC3)cc2oc1=O,n,x,x,x,x,x,x
Cc1cc(C)cc(Cn2ncc(Cl)c(Cl)c2=O)c1,n,n,n,n,n,-6.1,+
O=c1[nH]sc2ccccc12,n,n,n,n,n,-3.8,+
Cc1nc2ccccc2c(=O)n1/N=C/c1ccc([N+](=O)[O-])o1,x,n,x,n,n,-4.02,+
CCCN(CCC)C(=O)c1cc([N+](=O)[O-])cc2c1-c1ccc([N+](=O)[O-])cc1C2=C(C#N)C#N,41.3,n,x,n,n,-4.62,+
CC1(C)CC(=O)/C(=C\c2cccc([N+](=O)[O-])c2)C(C)(C)N1,n,n,n,n,n,-3.6,+
CCC1=C2CC[C@H]3C(=O)N(c4ccccc4)C(=O)[C@H]3[C@H]2[C@@]2(C)C(=NCc3ccccc3)OC(=O)N2C1=O,n,n,x,n,x,-4.16,+
O=S(=O)(c1ccccc1)c1ncc(C(F)(F)F)cc1Cl,n,n,n,n,n,-6.4,+
Cn1c(=O)c2nc(NCc3ccccc3)sc2n(C)c1=O,n,x,x,x,x,x,x
COc1cccc(-n2nnnc2S(C)(=O)=O)c1,n,n,n,n,n,-4.51,+
CCCCn1c(N)c(N(C)C(=O)c2ccc(Br)o2)c(=O)[nH]c1=O,n,x,x,x,x,x,x
COc1cc(/C=C2\SC(=O)NC2=O)ccc1Oc1ccc([N+](=O)[O-])cc1[N+](=O)[O-],n,n,n,n,n,-3.8,u
CC(=O)Nc1ccc(NC(=O)COC(=O)C2CCCCC2)cc1,n,x,x,x,x,x,x
COc1ccccc1CNC(=O)CN(C)CC(=O)Nc1ccccc1Br,n,x,x,x,x,x,x
CC(=O)N(C1CC(C)C(C#N)(C#N)C1(C#N)C#N)N(C)C (configuration not stated),n,n,n,n,n,-6.78,+
Cc1ccc(-c2nc3cnccn3c2Nc2ccccc2)o1,n,n,n,n,x,-3.85,n
